Results: ChEMBL document CHEMBL1132381, “Pyrrolidine-3-carboxylic acids as endothelin antagonists. 4. Side chain conformational restriction leads to ET(B) selectivity” (J Med Chem, 1999)

What was measured:
[1] = molecular target: T1, Endothelin-1 receptor (Homo sapiens, UniProt P25101); test: Binding affinity towards human Endothelin A receptor (hET -A)
T1 sequence (P25101 whole entry): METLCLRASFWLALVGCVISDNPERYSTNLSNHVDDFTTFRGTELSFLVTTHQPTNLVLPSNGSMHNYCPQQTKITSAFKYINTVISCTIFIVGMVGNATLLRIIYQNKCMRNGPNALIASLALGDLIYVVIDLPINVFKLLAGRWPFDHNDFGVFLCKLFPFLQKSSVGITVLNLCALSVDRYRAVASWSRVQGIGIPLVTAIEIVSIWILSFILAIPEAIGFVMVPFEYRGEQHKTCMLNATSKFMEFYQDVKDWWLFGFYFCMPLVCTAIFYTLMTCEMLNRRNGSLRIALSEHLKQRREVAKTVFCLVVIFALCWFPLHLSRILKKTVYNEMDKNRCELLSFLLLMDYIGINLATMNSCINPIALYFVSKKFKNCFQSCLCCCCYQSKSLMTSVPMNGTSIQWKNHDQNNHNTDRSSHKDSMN

[2] = molecular target: Endothelin receptor, ET-A/ET-B (Homo sapiens) (UniProt P24530+P25101); test: Ratio of binding affinity towards hETA to hETB; format: protein assay
Summary of the method: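 Ratio of IC50 values from two CHO membrane binding assays. Both run 3 h at 25 °C over 11 concentrations, 10^-10 to 10^-5 M, in duplicate, with at least 2 determinations each.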

[3] = molecular target: T2, Endothelin receptor type B (Homo sapiens, UniProt P24530); test: Binding affinity towards human Endothelin B receptor (hET -B)
T2 sequence (P24530 whole entry): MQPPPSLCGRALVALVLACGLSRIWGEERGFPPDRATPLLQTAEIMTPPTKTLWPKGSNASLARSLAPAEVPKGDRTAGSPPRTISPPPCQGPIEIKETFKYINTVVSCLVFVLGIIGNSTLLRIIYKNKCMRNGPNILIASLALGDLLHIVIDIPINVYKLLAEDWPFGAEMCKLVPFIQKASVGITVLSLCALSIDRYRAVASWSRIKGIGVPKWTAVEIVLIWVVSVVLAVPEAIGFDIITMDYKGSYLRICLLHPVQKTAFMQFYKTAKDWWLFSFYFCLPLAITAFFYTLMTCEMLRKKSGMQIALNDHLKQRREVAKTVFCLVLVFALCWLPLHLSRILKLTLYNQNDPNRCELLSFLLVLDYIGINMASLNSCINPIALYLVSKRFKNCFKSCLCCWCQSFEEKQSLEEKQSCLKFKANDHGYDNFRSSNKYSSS

[4] = Oral bioavailability in rat; conditions: in vivo
[5] = Compound was evaluated for area under curve when administered through oral route in rat; conditions: in vivo
[6] = Compound was evaluated for the biological half-life when administered through intravenous route; format: ADME, organism-based; conditions: in vivo
[7] = system: CHO; test: Antagonistic activity was measured by ET receptor mediated hydrolysis of inositol phosphates; format: functional, cell-based; conditions: Cricetulus griseus
Summary of the method: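 Inositol phosphate hydrolysis in human ETB-transfected CHO cells. Confluent cells labeled with 5 μCi/well [3H]myoinositol, then held 60 min at 37 °C in HEPES saline buffer with protease inhibitors and 10 mM LiCl. Compounds added, then 1 nM ET-1 challenge for 30 min at 37 °C. Total inositol phosphates measured; agonist activity assessed in the same run.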

[8] = Compound was evaluated for area under curve when administered through oral route to rat; conditions: in vivo
[9] = species on record: Rattus norvegicus; test: Clearance role of ET-B evaluated in terms of increase in circulating levels of ET-1 in rats; format: functional
[10] = species on record: Rattus norvegicus; test: Clearance role of ET-B evaluated in terms of increase in mean arterial pressure (MAP) in rats; format: functional, Artery
[11] = Oral bioavailability in rat; conditions: in vivo; remark: listed apart in the source
[12] = system: Rattus norvegicus; test: Oral bioavailability in rat

| Compound | IC50 [1] [nM] | Ratio [2] | IC50 [3] [nM] | also measured |
| --- | --- | --- | --- | --- |
| CCc1cccc(OC)c1NC(=O)CN1C[C@H](c2ccc3c(c2)OCO3)[C@@H](C(=O)O)[C@@H]1c1ccc(OC)cc1 | 200 | 34 | 5.8 | – |
| COc1ccc([C@H]2[C@H](C(=O)O)[C@@H](c3ccc4c(c3)OCO4)CN2CC(=O)Nc2cc(C)cc(C)c2)cc1 | 160 | 0.06 | 2700 | – |
| CCOc1ccc([C@H]2[C@H](C(=O)O)[C@@H](c3ccc4c(c3)OCO4)CN2CC(=O)Nc2c(CC)cccc2CC)cc1 (stereo in doubt; 31) [listing 1 of 2 here] | 910 | – | 3.6 | – |
| CCCc1cccc(CCC)c1NC(=O)CN1C[C@H](c2ccc3c(c2)OCO3)[C@@H](C(=O)O)[C@@H]1c1ccc(OC)cc1 | 12 | 0.03 | 460 | – |
| CCOc1ccc([C@H]2[C@H](C(=O)O)[C@@H](c3ccc4c(c3)OCO4)CN2CC(=O)Nc2c(CC)cccc2CC)cc1 (stereo in doubt; 37) [listing 1 of 2 here] | – | 280 | – | – |
| CCc1cc(CC)c(NC(=O)CN2C[C@H](c3ccc4c(c3)OCO4)[C@@H](C(=O)O)[C@@H]2c2ccc(OC)cc2)c(CC)c1 | 10 | 7 | 1.5 | – |
| CCc1cccc(CC)c1NC(=O)CN1C[C@H](c2ccc3c(c2)OCO3)[C@@H](C(=O)O)[C@@H]1c1ccc(OC)cc1 (stereo in doubt; 19) [listing 1 of 2 here] | 45 | – | 1.4 | – |
| CCc1cccc(CC)c1NC(=O)CN1C[C@H](c2ccc3c(c2)OCO3)[C@@H](C(=O)O)[C@@H]1c1ccc(CCOC)cc1 | 11000 | 3000 | 3.8 | – |
| CCc1cccc(CC)c1NC(=O)CN1C[C@H](c2ccc3c(c2)OCO3)[C@@H](C(=O)O)[C@@H]1c1ccc(OC)cc1 (stereo in doubt; 36) [listing 1 of 2 here] | 89 | – | 0.27 | bioavailability [4]: 49%; AUC [5]: 3900 ng·h/mL; half-life [6]: 6.4 h |
| COc1ccc([C@H]2[C@H](C(=O)O)[C@@H](c3ccc4c(c3)OCO4)CN2CC(=O)Nc2c(C)cccc2C)cc1 | 33 | 2 | 16 | – |
| CCc1cc(C(=O)O)cc(CC)c1NC(=O)CN1C[C@H](c2ccc3c(c2)OCO3)[C@@H](C(=O)O)[C@@H]1c1ccc(OC)cc1 | 840 | 19 | 44 | – |
| COc1ccc([C@H]2[C@H](C(=O)O)[C@@H](c3ccc4c(c3)OCO4)CN2CC(=O)Nc2c(OC)cccc2OC)cc1 | 16 | 0.3 | 57 | – |
| COc1ccc([C@H]2[C@H](C(=O)O)[C@@H](c3ccc4c(c3)OCO4)CN2CC(=O)Nc2c(Br)cccc2Br)cc1 | 61 | 6 | 10 | – |
| CCCOc1ccc([C@H]2[C@H](C(=O)O)[C@@H](c3ccc4c(c3)OCO4)CN2CC(=O)Nc2c(CC)cccc2CC)cc1 (stereo in doubt; 32) [A-192621] | 9900 | – | 12 | – |
| CCCc1cccc(CC)c1NC(=O)CN1C[C@H](c2ccc3c(c2)OCO3)[C@@H](C(=O)O)[C@@H]1c1ccc(OC)cc1 | 15 | 0.2 | 82 | – |
| COc1ccc([C@H]2[C@H](C(=O)O)[C@@H](c3ccc4c(c3)OCO4)CN2CC(=O)Nc2c(C(C)C)cccc2C(C)C)cc1 | 920 | 35 | 26 | – |
| COc1ccc([C@H]2[C@H](C(=O)O)[C@@H](c3ccc4c(c3)OCO4)CN2CC(=O)Nc2ccc(C)c(C)c2)cc1 | 50 | 0.06 | 830 | – |
| CCOc1ccc([C@H]2[C@H](C(=O)O)[C@@H](c3ccc4c(c3)OCO4)CN2CC(=O)Nc2c(CC)cccc2CC)cc1 (stereo in doubt; 37) [listing 2 of 2 here] | 340 | – | 1.2 | bioavailability [4]: 37%; IC50 [7]: 7.9 nM; half-life [6]: 3.1 h; AUC [8]: 3400 ng·h/mL |

| Compound | IC50 [1] [nM] | Ratio [2] | IC50 [3] [nM] | also measured |
| --- | --- | --- | --- | --- |
| CCc1cccc(CC)c1NC(=O)CN1C[C@H](c2ccc3c(c2)OCO3)[C@@H](C(=O)O)[C@@H]1c1ccc(OC(C)C)cc1 | 1500 | 220 | 6.9 | – |
| CCCOc1ccc([C@H]2[C@H](C(=O)O)[C@@H](c3ccc4c(c3)OCO4)CN2CC(=O)Nc2c(CC)cccc2CC)cc1 (stereo in doubt; 32) | – | 820 | – | – |
| COc1ccc([C@H]2[C@H](C(=O)O)[C@@H](c3ccc4c(c3)OCO4)CN2CC(=O)Nc2c(C)cccc2C(C)C)cc1 | 100 | 5 | 20 | – |
| CCc1cccc(CC)c1NC(=O)CN1C[C@H](c2ccc3c(c2)OCO3)[C@@H](C(=O)O)[C@@H]1c1ccc(OCCOC)cc1 (stereo in doubt; 34) [listing 1 of 2 here] | – | 4000 | – | – |
| CCc1cccc(CC)c1NC(=O)CN1C[C@H](c2ccc3c(c2)OCO3)[C@@H](C(=O)O)[C@@H]1c1ccc(OCCOC)cc1 (stereo in doubt; 34) [listing 2 of 2 here] | 4200 | – | 1.1 | – |
| CCc1cccc(CC)c1NC(=O)CN1C[C@H](c2ccc3c(c2)OCO3)[C@@H](C(=O)O)[C@@H]1c1ccc(OC)cc1 (stereo in doubt; 19) [listing 2 of 2 here] | – | 32 | – | – |
| COc1ccc([C@H]2[C@H](C(=O)O)[C@@H](c3ccc4c(c3)OCO4)CN2CC(=O)Nc2cccc(C)c2C)cc1 | 16 | 0.2 | 81 | – |
| CCc1cccc(CC)c1NC(=O)CN1C[C@H](c2ccc3c(c2)OCO3)[C@@H](C(=O)O)[C@@H]1c1ccc(OC)cc1 (stereo in doubt; 36) [listing 2 of 2 here] | – | 330 | – | – |
| CCCOc1ccc([C@H]2[C@H](C(=O)O)[C@@H](c3ccc4c(c3)OCO4)CN2CC(=O)Nc2c(CC)cccc2CC)cc1 (stereo in doubt; 38) | – | 1300 | – | – |
| CCc1cccc(C)c1NC(=O)CN1C[C@H](c2ccc3c(c2)OCO3)[C@@H](C(=O)O)[C@@H]1c1ccc(OC)cc1 | 15 | 4 | 4 | – |
| CCc1cccc(CC)c1N(C)C(=O)CN1C[C@H](c2ccc3c(c2)OCO3)[C@@H](C(=O)O)[C@@H]1c1ccc(OC)cc1 | 190 | 0.3 | 600 | – |
| CCCOc1ccc([C@H]2[C@H](C(=O)O)[C@@H](c3ccc4c(c3)OCO4)CN2CC(=O)Nc2c(CC)cccc2CC)cc1 (stereo in doubt; 38) [A-192621] | 8200 | – | 6.4 | IC50 [7]: 0.65 nM; half-life [6]: 5 h; ET-1 level [9]: 19 pg/mL; AUC [8]: 2500 ng·h/mL; MAP [10]: 150 mmHg; bioavailability [11]: 35% |
| COc1ccc([C@H]2[C@H](C(=O)O)[C@@H](c3ccc4c(c3)OCO4)CN2CC(=O)Nc2cc(C)ccc2C)cc1 | 33 | 0.4 | 82 | – |
| CCc1cccc(CC)c1NC(=O)CN1C[C@H](c2ccc3c(c2)OCO3)[C@@H](C(=O)O)[C@@H]1c1ccc(OCCOC)cc1 (stereo in doubt; 39) [listing 1 of 2 here] | – | 4400 | – | bioavailability [12]: 9% |
| COc1ccc([C@H]2[C@H](C(=O)O)[C@@H](c3ccc4c(c3)OCO4)CN2CC(=O)Nc2ccc(C)cc2C)cc1 | 25 | 0.3 | 74 | – |
| CCc1cccc(CC)c1NC(=O)CN1C[C@H](c2ccc3c(c2)OCO3)[C@@H](C(=O)O)[C@@H]1c1ccc(OCCOC)cc1 (stereo in doubt; 39) [listing 2 of 2 here] | 3700 | – | 0.85 | half-life [6]: 2.6 h; AUC [8]: 650 ng·h/mL |
| CCOc1ccc([C@H]2[C@H](C(=O)O)[C@@H](c3ccc4c(c3)OCO4)CN2CC(=O)Nc2c(CC)cccc2CC)cc1 (stereo in doubt; 31) [listing 2 of 2 here] | – | 250 | – | – |
| CCc1cc(F)cc(CC)c1NC(=O)CN1C[C@H](c2ccc3c(c2)OCO3)[C@@H](C(=O)O)[C@@H]1c1ccc(OC)cc1 | 22 | 24 | 0.8 | – |
